Measured values collected from several papers.
Converted amounts (≈) assume the structure as drawn.

SMILES	assay	system	setting	quantity	value
CCN(CC)CCNC(=O)c1cc(S(C)(=O)=O)cnc1OC		PBS	2 h, pH 7.4, 25 °C	kinetic solubility	393 µM (≈ 129 µg/mL)
CCCCCCCCCCCCCCCC(=O)NCCO		water	12 h, 37 °C	thermodynamic solubility	< 16 µg/mL
O=[N+]([O-])c1ccc(Nc2ncnc3ccc(-c4cccc(N5CCOCC5)c4)cc23)cc1C(F)(F)F		aqueous buffer	pH 7.4, 25 °C	thermodynamic solubility	< 0.4 µM
N#Cc1ccc(C[C@H](NC(=O)c2cc3cc(F)ccc3[nH]2)C(=O)N2CCc3ccccc32)cc1		aqueous buffer	2 h, pH 7.4, 37 °C	kinetic solubility	1 µM (≈ 0.452 µg/mL)
Cc1nccn1CC1CCc2c(c3ccccc3n2C)C1=O (stereo not drawn)		PBS	2 h, pH 7.4, 25 °C	kinetic solubility	110 µM (≈ 32.3 µg/mL)
Fc1ccccc1Nc1nc(-c2ccncc2)nc2c1CNCC2		PBS	24 h, pH 7.4	kinetic solubility	> 250 µM
O=C(Nc1ccc(OC(F)(F)F)cc1)N[C@H]1CC[C@H](Oc2ccc(C(=O)O)cc2)CC1		simulated gastric fluid	15 min, pH 1, 37 °C, acidic	solubility	0.0023 µg/mL
CNS(=O)(=O)c1ccc(Nc2ncc(C(F)(F)F)c([C@H]3CC[C@@](C)(O)CC3)n2)c(C)c1		FaSSIF	2 h	solubility	128 µM
Cc1ccc(-c2nnc(N[C@@H](Cc3ccc(C#N)cc3)C(=O)N3CCc4ccccc43)o2)cc1		aqueous buffer	2 h, pH 7.4, 37 °C	kinetic solubility	5.4 µM (≈ 2.43 µg/mL)
CC[C@H](C)[C@H](NC(=O)[C@H](C)NC(=O)CNC(=O)[C@H](Cc1ccccc1)NC(=O)[C@H](CC(N)=O)NC(=O)[C@H](CC(N)=O)NC(=O)[C@H](CO)NC(=O)[C@H](CO)NC(=O)[C@H](Cc1c[nH]cn1)NC(=O)[C@@H](NC(=O)[C@H](CC(C)C)NC(=O)[C@H](Cc1ccccc1)NC(=O)[C@H](CC(N)=O)NC(=O)[C@H](C)NC(=O)[C@H](CC(C)C)NC(=O)[C@H](CCCNC(=N)N)NC(=O)[C@H](CCC(N)=O)NC(=O)[C@@H](NC(=O)[C@H](C)NC(=O)[C@@H]1CSSC[C@H](NC(=O)[C@@H](N)CCCCN)C(=O)N[C@@H](CC(N)=O)C(=O)N[C@@H]([C@@H](C)O)C(=O)N[C@@H](C)C(=O)N[C@@H]([C@@H](C)O)C(=O)N1)[C@@H](C)O)C(C)C)C(=O)N[C@@H](CC(C)C)C(=O)N[C@@H](CO)C(=O)N[C@@H](CO)C(=O)N[C@H](C(=O)N[C@@H](CC(N)=O)C(=O)N[C@H](C(=O)NCC(=O)N[C@@H](CO)C(=O)N[C@@H](CC(N)=O)C(=O)N[C@H](C(=O)N[C@@H](Cc1ccc(O)cc1)C(N)=O)[C@@H](C)O)C(C)C)[C@@H](C)O		PBS	1 h, pH 7.4	thermodynamic solubility	37 µg/mL
Cc1ccccc1CN1C(=O)C2=C(CCN(Cc3ccccc3)C2)N2CCN=C12	shake flask	aqueous buffer	pH 4.5	solubility	98600 µg/mL
N#Cc1ccc(C[C@@H](Nc2c(Nc3ccc(F)cc3)c(=O)c2=O)C(=O)N2CCc3ccccc32)cc1		aqueous buffer	2 h, pH 7.4, 37 °C	kinetic solubility	11.8 µM (≈ 5.67 µg/mL)
CCCCCCCCCCCCCCCC(=O)NCCOC(=O)C[C@@H](CN)CC(C)C		water	12 h, 37 °C	thermodynamic solubility	3460 µg/mL
Clc1ccc(Nc2ncnc3ccc(-c4cccc(N5CCOCC5)c4)cc23)cc1		aqueous buffer	pH 7.4, 25 °C	thermodynamic solubility	< 0.4 µM
N#Cc1ccc(C[C@H](Nc2nnc(-c3ccc(Br)cc3)o2)C(=O)N2CCc3ccccc32)cc1		aqueous buffer	2 h, pH 7.4, 37 °C	kinetic solubility	1.8 µM (≈ 0.926 µg/mL)
